Test [1] has as its target T1, Vitamin D3 receptor (Homo sapiens) (UniProt P11473).
T1 sequence (whole entry): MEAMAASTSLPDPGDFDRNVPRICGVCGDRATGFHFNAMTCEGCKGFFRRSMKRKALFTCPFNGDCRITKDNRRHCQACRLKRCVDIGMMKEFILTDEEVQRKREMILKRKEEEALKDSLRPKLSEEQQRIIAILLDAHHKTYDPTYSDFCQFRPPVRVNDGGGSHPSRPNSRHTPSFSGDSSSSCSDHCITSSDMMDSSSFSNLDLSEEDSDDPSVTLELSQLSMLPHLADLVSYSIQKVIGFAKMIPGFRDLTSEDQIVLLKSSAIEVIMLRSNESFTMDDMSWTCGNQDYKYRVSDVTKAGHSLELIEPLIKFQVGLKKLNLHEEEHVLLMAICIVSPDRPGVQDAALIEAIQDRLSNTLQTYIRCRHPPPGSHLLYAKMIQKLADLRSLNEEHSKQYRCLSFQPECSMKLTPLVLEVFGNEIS
Briefly: Agonist activity at human VDR expressed in human HCT116 cells co-expressing VDRE assessed as XDR3 transcriptional activity at 20 to 40 uM after 24 hrs by luciferase reporter gene assay. It counts as cell-based. The note with it: HCT-116. The method, boiled down:
(§1)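 HCT-116 cells were transfected with a firefly luciferase plasmid holding two copies of the CYP3A4 XDR3 VDRE, plus a Renilla control. From 18 h post-transfection they were exposed to 3.75 x 10^-5 M compound, 10^-10 M 1,25D or DMSO in complete medium for 24 h. Dual-luciferase firefly/Renilla ratio. Three independent experiments, triplicate wells, mean ± SD.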
On the technique in general: Reporter assays use an easily measured gene product as a stand-in for the process of interest.

In test [2] the target is T1, Vitamin D3 receptor (Homo sapiens). The experiment in a line: Agonist activity at human VDR expressed in human HCT116 cells assessed as CYP24A1 transcriptional activity at 20 to 40 uM after 24 hrs by luciferase reporter gene assay. It is filed as cell-based. The note with it: HCT-116. The method, boiled down: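 HCT-116 cells (DMEM, 10% FBS, 37 °C, 5% CO2) plated at 90,000 cells/well ~24 h before transfection with a firefly luciferase reporter carrying the natural human CYP24A1 promoter (2 VDREs) plus Renilla control. Treated 18 h after transfection with 3.75 x 10^-5 M compound, 10^-10 M 1,25D or DMSO for 24 h. Read-out is dual luciferase, firefly/Renilla x10,000. Triplicate wells.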

For test [3], the target named is T2, Retinoic acid receptor RXR-alpha (Homo sapiens) (UniProt P19793).
T2 sequence (whole entry): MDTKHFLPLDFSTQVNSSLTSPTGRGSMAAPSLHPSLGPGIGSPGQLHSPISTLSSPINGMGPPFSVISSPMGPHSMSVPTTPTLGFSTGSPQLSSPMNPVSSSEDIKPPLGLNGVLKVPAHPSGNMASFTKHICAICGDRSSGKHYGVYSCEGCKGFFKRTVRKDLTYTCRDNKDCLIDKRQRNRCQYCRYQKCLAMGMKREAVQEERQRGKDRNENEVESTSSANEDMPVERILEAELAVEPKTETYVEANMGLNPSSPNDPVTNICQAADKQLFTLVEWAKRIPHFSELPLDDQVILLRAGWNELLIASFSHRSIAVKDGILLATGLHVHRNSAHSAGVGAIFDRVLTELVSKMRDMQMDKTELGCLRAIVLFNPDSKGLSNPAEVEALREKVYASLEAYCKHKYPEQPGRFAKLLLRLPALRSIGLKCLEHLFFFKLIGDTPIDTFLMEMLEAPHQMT
The experiment in a line: Induction of RXRalpha-AD/RXRalpha-BD (unknown origin) homodimerization expressed in human HCT116 cells at 20 to 40 uM after 24 hrs by luciferase reporter gene assay. It counts as cell-based. As to conditions: HCT-116. Put shortly: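 RXR–RXR homodimerization was measured by M2H in HCT-116 cells transfected with RXRα-AD prey, RXRα-BD bait, pFR-luc and Renilla control. […] Firefly luciferase was normalized to Renilla. Three independent experiments, triplicate samples, SD.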

The target in test [4] is T1, Vitamin D3 receptor (Homo sapiens). Briefly: Agonist activity at human VDR expressed in human HCT116 cells assessed as induction of recruitment of SRC-1 at 20 to 40 uM after 24 hrs by mammalian two hybrid system based luciferase reporter gene assay. It is filed as cell-based. The note with it: HCT-116. The method, boiled down: (§2)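 M2H in HCT-116 used a VDR-AD prey with an SRC-1-BD or DRIP205-BD bait (50 ng each), 250 ng pFR-luc and 20 ng pRL-null per well. Cells were treated with 3.75 x 10^-5 M compound, 10^-10 M 1,25D or DMSO for 24 h. Firefly luciferase was normalized to Renilla. Duplicate experiments, triplicate samples, SD.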

The next test addresses T3, Vitamin D3 receptor (Homo sapiens, UniProt P11473).
T3 sequence (P11473 whole entry): T1 sequence (whole entry)
The experiment in a line: Agonist activity at human VDR expressed in human HCT116 cells co-expressing VDRE assessed as XDR3 transcriptional activity after 24 hrs by luciferase reporter gene assay. It is filed as cell-based, HCT-116. Put shortly: as §1

For test [5], the target named is T1, Vitamin D3 receptor (Homo sapiens). The experiment in a line: Agonist activity at human VDR expressed in human HCT116 cells assessed as induction of recruitment of DRIP205 at 20 to 40 uM after 24 hrs by mammalian two hybrid system based luciferase reporter gene assay. It counts as cell-based. As to conditions: HCT-116. Put shortly: as §2

Calls of active or inactive are those of the source. The rule behind the calls is not given here.

In the case of `COc1cc(/C=C/C(=O)/C=C(O)/C=C/c2cc(F)c(O)c(OC)c2)cc(F)c1O`, in test [1], the outcome was Active.

`O=C(/C=C(O)/C=C/c1ccc(O)c(Cl)c1)/C=C/c1ccc(O)c(Cl)c1`: the outcome in test [1], in test [2] and in test [3] was Active.

Turning to `COc1cc(CCC(=O)/C=C(\O)CCc2ccc(O)c(OC)c2)ccc1O`, in test [1], the outcome was Active.

For the compound `COc1cc(/C=C/C(=O)CC(=O)/C=C/c2ccc(O)c(OC)c2)ccc1O` [CURCUMIN], the outcome in test [4], in test [5] and in test [2] was Active. Besides, the EC50 at Vitamin D3 receptor is 20 µM.

Consider `COc1cc(CCC(=O)/C=C(\O)CCc2cc(F)c(O)c(OC)c2)cc(F)c1O`, for which the result in test [1] and in test [2] was inactive.

Turning to `O=C(/C=C(O)/C=C/c1ccc(O)c(Br)c1)/C=C/c1ccc(O)c(Br)c1`, the outcome in test [1], in test [2] and in test [3] was Active.

Consider `O=C(/C=C(O)/C=C/c1ccc(O)cc1F)/C=C/c1ccc(O)cc1F`, for which the result in test [1] and in test [2] was inactive.

In the case of `COc1cc(/C=C/C(=O)/C=C(O)/C=C/c2cc(Br)c(O)c(OC)c2)cc(Br)c1O`, the result in test [4], in test [5], in test [1], in test [2] and in test [3] was Active.

On to `O=C(/C=C(\O)CCc1ccc(O)cc1F)CCc1ccc(O)cc1F`, for which the outcome in test [1] and in test [2] was inactive.

Take `COc1cc(/C=C/C(=O)/C=C(O)/C=C/c2cc(I)c(O)c(OC)c2)cc(I)c1O`: the outcome in test [4], in test [5], in test [1], in test [2] and in test [3] was Active.

In the case of `O=C(/C=C(O)/C=C/c1ccc(O)c(OC(F)(F)F)c1)/C=C/c1ccc(O)c(OC(F)(F)F)c1`, the outcome in test [4], in test [5], in test [1], in test [2] and in test [3] was Active.

Consider `COc1cc(/C=C/C(=O)/C=C(O)/C=C/c2cc(Cl)c(O)c(OC)c2)cc(Cl)c1O`, for which the result in test [1], in test [2] and in test [3] was Active.

By EC50 is commonly meant the concentration needed to bring the measured effect to its halfway point.

Values taken from ChEMBL document CHEMBL2321735, “Synthesis and biological evaluation of halogenated curcumin analogs as potential nuclear receptor selective agonists” (Bioorg Med Chem, 2013).
